Experimental data pooled from the literature.
Compare with care: the assays were run in different laboratories.
CYP1A1: Cytochrome P450 1A1 (CYP1A1, Homo sapiens, UniProt P04798)
Enoyl-[acyl-carrier-protein] reductase [NADPH] FabI: Enoyl-[acyl-carrier-protein] reductase [NADPH] FabI (Staphylococcus aureus, UniProt Q6GI75)
BCL2L2: Bcl-2-like protein 2 (BCL2L2, Homo sapiens, UniProt Q92843)

SMILES | target | assay | conditions | Ki [nM]
CC[C@H](C)[C@H](NC(=O)[C@H](CCC(=O)O)NC(=O)[C@H](CC(=O)O)NC(=O)CNC(=O)[C@H](CC(C)C)NC(=O)[C@H](CCCNC(=N)N)NC(=O)[C@H](CCC(N)=O)NC(=O)[C@H](CC(C)C)NC(=O)[C@H](CO)NC(=O)[C@H](CCC(N)=O)NC(=O)[C@@H](NC(=O)[C@H](CC(C)C)NC(=O)[C@H](Cc1c[nH]c2ccccc12)NC(=O)[C@@H](NC(=O)[C@H](CCC(=O)O)NC(=O)[C@@H]1CCCN1C(=O)[C@H](CCCNC(=N)N)NC(C)=O)[C@@H](C)CC)[C@@H](C)O)C(=O)N[C@@H](CC(N)=O)C(=O)N[C@@H](C)C(=O)N[C@@H](Cc1ccc(O)cc1)C(=O)N[C@@H](Cc1ccc(O)cc1)C(=O)N[C@@H](C)C(=O)N[C@@H](CCCNC(=N)N)C(N)=O | Apoptosis regulator Bcl-2 (BCL2, Homo sapiens, UniProt P10415) | ligand displacement, FP |  | ~2700
C#Cc1ccc2c(=O)cc(-c3ccccc3)oc2c1 | CYP1A1 | enzyme activity, inhibitor, fluorescence | 6 min, pH 7.6 | 24
CCc1cc(O)c(Oc2cccnc2F)cc1F | Enoyl-[acyl-carrier-protein] reductase [NADPH] FabI | enzyme activity, inhibitor |  | 0.35
NCCCC[C@H](NC(=O)[C@@H]1CCCN1C(=O)[C@@H]1CSSC[C@H](N)C(=O)N[C@@H](Cc2ccc(O)cc2)C(=O)N[C@@H](Cc2ccccc2)C(=O)N[C@@H](CCC(N)=O)C(=O)N[C@@H](CC(N)=O)C(=O)N1)C(=O)NCC(N)=O | Vasopressin V1a receptor (AVPR1A, Homo sapiens, UniProt P37288) | ligand displacement, radioligand | cell membranes | 1.8
COc1cc(O)c(CC=C(C)C)c2c1C(=O)CC(c1ccc(O)cc1)O2 (stereo not drawn) | CYP1A1 | enzyme activity, inhibitor, fluorescence | 15 min, pH 7.4 | 1600
O=C(O)CCC(NC(=O)NC(CCCCNC(=O)CCCCCCC(=O)NC(CCCCNC(=O)CN1CCN(CC(=O)O)CCN(CC(=O)O)CCN(CC(=O)O)CC1)C(=O)OCc1ccccc1)C(=O)O)C(=O)O (stereo not drawn) | Glutamate carboxypeptidase 2 (FOLH1, Homo sapiens, UniProt Q04609) | enzyme activity, inhibitor, fluorescence |  | 2.9
CC[C@H](C)[C@H](NC(=O)[C@H](CCC(=O)O)NC(=O)[C@H](CC(=O)O)NC(=O)CNC(=O)[C@H](CC(C)C)NC(=O)[C@H](CCCNC(=N)N)NC(=O)[C@H](CCCNC(=N)N)NC(=O)[C@H](CC(C)C)NC(=O)CNC(=O)[C@H](CCC(N)=O)NC(=O)[C@@H](NC(=O)[C@H](CCSC)NC(=O)[C@H](Cc1c[nH]c2ccccc12)NC(=O)[C@@H](NC(=O)[C@H](CCC(=O)O)NC(=O)[C@@H]1CCCN1C(=O)[C@H](CCCNC(=N)N)NC(C)=O)[C@@H](C)CC)[C@@H](C)O)C(=O)N[C@@H](CC(N)=O)C(=O)N[C@@H](C)C(=O)N[C@@H](Cc1ccc(O)cc1)C(=O)N[C@@H](Cc1ccc(O)cc1)C(=O)N[C@@H](C)C(=O)N[C@@H](CCCNC(=N)N)C(N)=O | BCL2L2 | ligand displacement, FP |  | 1500
N#Cc1cc(Br)ccc1Oc1ccc(Cl)cc1O | Enoyl-[acyl-carrier-protein] reductase [NADPH] FabI | enzyme activity, inhibitor |  | 0.17
C#Cc1cccc(-c2cc(=O)c3ccccc3o2)c1 | CYP1A1 | enzyme activity, inhibitor, fluorescence | 6 min, pH 7.6 | 41
CC[C@H](NC(=O)[C@H](CS(=O)(=O)CC1CC1)N[C@@H](c1ccc(F)cc1)C(F)(F)F)C(=O)C(=O)NC1CC1 | Cathepsin S (Ctss, Mus musculus, UniProt O70370) | enzyme activity, inhibitor |  | 0.04
CC(C)=CCc1c(O)cc(O)c2c1O[C@H](c1ccc(O)cc1)CC2=O | CYP1A1 | enzyme activity, inhibitor, fluorescence | 15 min, pH 7.4 | 200
CC[C@H](C)[C@H](NC(=O)[C@H](CCCCN)NC(=O)[C@H](CCCNC(=N)N)NC(=O)[C@H](CC(C)C)NC(=O)[C@H](CCC(N)=O)NC(=O)[C@H](C)NC(=O)[C@H](C)NC(=O)[C@H](Cc1ccccc1)NC(=O)[C@H](CCC(=O)O)NC(=O)[C@@H]1CCCN1C(=O)[C@@H]1CCCN1C(=O)[C@H](CC(C)C)NC(=O)[C@H](CCC(=O)O)NC(=O)[C@H](C)NC(C)=O)C(=O)NCC(=O)N[C@@H](CC(=O)O)C(=O)N[C@@H](CCCCN)C(=O)N[C@H](C(=O)N[C@@H](Cc1ccc(O)cc1)C(=O)N[C@@H](CS)C(N)=O)C(C)C | BCL2L2 | ligand displacement, FP |  | ~14000
